Test [1] relates to Human immunodeficiency virus 1. Description: Antiviral activity against HIV1 NL43 in HeLa H1-JC.37 cells after 2 hrs by focal infectivity assay. The class given is functional, organism-based. The essentials: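 NL4-3 stock (10^5 FFU/ml) was preincubated with drug (0–30 µM) for 2 h at 37°C, then diluted 400-fold in DMEM/0.1% FBS so drug fell below inhibitory levels. The mixture was added to HeLa H1-JC.37 cells for 2 h adsorption. FBS was raised to 10% and cells were incubated 4 days. Focus immunostaining followed, with five replicate wells per concentration.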

Test [2] relates to Human immunodeficiency virus 1. Kind of test: Antiviral activity against HIV1 NL43 in PBMCs after 2 hrs by p24 antigen capture ELISA. The class given is functional, organism-based. The gist of the method:
(§1)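 NL4-3 was preincubated with drug for 2 h at 37°C and diluted 400-fold in medium with 0.1% FBS. It was added to CEMx174 (5 x 10^4/well), PHA-stimulated PBMCs (1 x 10^4/well) or HeLa H1-JC.37 cells (4.5 x 10^4/well) for 2 h. Cells were washed twice by centrifugation, resuspended in 10% FBS, and cultured 4 days at 37°C. Supernatant p24 was measured by antigen-capture ELISA.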

In test [3] the test system is Human immunodeficiency virus 1. Description: Antiviral activity against HIV1 NL43 in CEMx174 cells after 2 hrs by p24 antigen capture ELISA. The class given is functional, organism-based. The essentials:
as §1

Test [4] deals with Human immunodeficiency virus 1. Description: Antiviral activity against HIV1 NL43 in HeLa H1-JC.37 cells after 2 hrs by p24 antigen capture ELISA. It is filed as functional, organism-based. The gist of the method: as §1
For test [5], the system named is Human immunodeficiency virus 1. Description: Antiviral activity against HIV1 NL43 in HeLa H1-JC.37 cells pretreated for 2 hrs before viral challenge by FIA. The class given is functional, organism-based. The essentials:
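HeLa H1-JC.37 cells (4.5 x 10^3/well, seeded overnight) were exposed to drug in DMEM/0.1% FBS for 2 h, then washed twice. They were infected with 20–60 FFU NL4-3 for 2 h. Volume was brought to 200 µl at 10% FBS and cells were incubated 4 days at 37°C. Readout was focus counting. A control arm added drug together with virus.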

Test [6] concerns Human immunodeficiency virus 1. Kind of test: Binding affinity to HIV1 ogp140 by SPR competition study in presence of gp41 MAb 5F3. The gist of the method:
(§2)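 SPR was run at 25°C in HBS-P (pH 7.4). MAbs (10 µg/ml) were captured on immobilized goat anti-human Ig. 50 nM oligomeric gp140 was preincubated 30 min with 0, 1, 5 or 10 µM drug, then injected 1 min at 20 µl/min with 2 min dissociation. Surfaces were regenerated with 146 mM H3PO4. Responses were double-referenced and normalized to MAb capture level.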

The test system of test [7] is Human immunodeficiency virus 1. Description: Binding affinity to HIV1 ogp140 by SPR competition study in presence of gp41 MAb F240. The essentials: as §2
The test system of test [8] is Human immunodeficiency virus 1. Description: Antiviral activity against B clade R5 tropic HIV1 BaL in HeLa H1-JC.37 cells by focal infectivity assay. The class given is functional, organism-based. The following applies: Human immunodeficiency virus 1, BaL. The gist of the method:
(§3)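 HeLa H1-JC.37 cells were seeded at 4.5 x 10^3/well and grown overnight at 37°C. Drug was added in DMEM/0.1% FBS for 1 h. Cells then adsorbed 20–60 FFU of virus with drug for 1–2 h. FBS was raised to 10% with drug held constant, then cells were incubated 4 days. Foci were immunostained and counted as % of no-drug control. EC50 came from a regression line; ≥5 wells, ≥3 experiments.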

Test [9] has as its system Human immunodeficiency virus 1. Kind of test: Antiviral activity against B clade X4 tropic HIV1 HXBc2 in HeLa H1-JC.37 cells by focal infectivity assay. It is filed as functional, organism-based. To be noted: Human immunodeficiency virus 1, HXBc2, HeLa. The gist of the method: as §3
Test [10] has as its system Human immunodeficiency virus 1. Kind of test: Antiviral activity against B clade X4 R5 tropic HIV1 89.6 in HeLa H1-JC.37 cells by focal infectivity assay. It is filed as functional, organism-based. The following applies: Human immunodeficiency virus 1, 89.6, HeLa. The essentials: as §3
Test [11] deals with Human immunodeficiency virus 1. Description: Antiviral activity against A clade R5 tropic HIV1 92RW016 in HeLa H1-JC.37 cells by focal infectivity assay. It is filed as functional, organism-based. The following applies: Human immunodeficiency virus 1, 92RW016, HeLa. The essentials:
as §3

For test [12], the system named is Human immunodeficiency virus 1. Description: Antiviral activity against B clade R5 tropic HIV1 SF162 in HeLa H1-JC.37 cells by focal infectivity assay. The class given is functional, organism-based. The following applies: Human immunodeficiency virus 1, SF162, HeLa. The gist of the method: as §3
The test system of test [13] is Human immunodeficiency virus 1. Description: Antiviral activity against B clade X4 R5 tropic HIV1 92HT593 in HeLa H1-JC.37 cells by focal infectivity assay. The class given is functional, organism-based. To be noted: Human immunodeficiency virus 1, 92HT593, HeLa. The gist of the method:
as §3

Test [14] deals with Human immunodeficiency virus 1. Kind of test: Antiviral activity against B clade R5 tropic HIV1 92TH014 in HeLa H1-JC.37 cells by focal infectivity assay. The class given is functional, organism-based. To be noted: Human immunodeficiency virus 1, 92TH014, HeLa; in the assay text read “dual tropic” for “R5 tropic”. The essentials: as §3
Test [15] has as its system Human immunodeficiency virus 1. Kind of test: Antiviral activity against C clade R5 tropic HIV1 97ZA009 in HeLa H1-JC.37 cells by focal infectivity assay. To be noted: Human immunodeficiency virus 1, 97ZA009, HeLa. It is filed as functional, organism-based. The essentials: as §3
Test [16] has as its system Human immunodeficiency virus 1. Kind of test: Antiviral activity against C clade R5 tropic HIV1 98TZ013 in HeLa H1-JC.37 cells by focal infectivity assay. It is filed as functional, organism-based. The following applies: Human immunodeficiency virus 1, 98TZ013, HeLa. The essentials:
as §3

For test [17], the system named is Human immunodeficiency virus 1. Description: Antiviral activity against E clade R5 tropic HIV1 93TH078 in HeLa H1-JC.37 cells by focal infectivity assay. It is filed as functional, organism-based. To be noted: Human immunodeficiency virus 1, 93TH078, HeLa. The gist of the method:
as §3

The nature of test [18]: Cytotoxicity against human HeLa H1-JC.37 cells. It is filed as cell-based.
The subject of test [19] is Human immunodeficiency virus 1. Kind of test: Antiviral activity against B clade X4 tropic HIV1 NL43 in HeLa H1-JC.37 cells by focal infectivity assay. It is filed as functional, organism-based. The following applies: Human immunodeficiency virus 1, NL43, HeLa. The essentials: as §3
The test system of test [20] is Simian immunodeficiency virus. Description: Antiviral activity against R5 tropic SIV mac239 in HeLa H1-JC.37 cells by focal infectivity assay. It is filed as functional, organism-based. The essentials:
as §3

In test [21] the test system is Human immunodeficiency virus 1. Kind of test: Binding affinity to HIV1 ogp140 at by SPR competition study in presence of gp120 MAb b12.

The structures appear in SMILES notation. The source made the active and inactive calls. The rule behind the calls is not given here.

Regarding `O=S(=O)(/C=C/c1cc(O)c(O)c(O)c1)CS(=O)(=O)/C=C/c1cc(O)c(O)c(O)c1`, the result in test [1], in [2], in [3], in test [4], in [6] and in test [7] was Active. The outcome in [21] was Active. Further, the outcome in [5] was inactive. Also, the EC50 is 850 nM in test [8]; 530 nM in test [9]; 410 nM in [10]; 700 nM in test [11]; 400 nM in test [12]; 340 nM in [13]. Also, the EC50 in test [14] is 190 nM; in [15], 2300 nM; in test [16], 190 nM; in test [17], 500 nM; in test [19], 330 nM; in test [20] it was 1200 nM. The compound further returned an IC50 in [18] of 170000 nM.
